Screening results as filed in PubChem.
STAT3 act: increases IL-6 driven STAT3 reporter signal. U3A cells, IL-6 STAT3-luciferase reporter, luminescence; 100% = signal with IL-6 EC80 alone. activation (% of control), % at 5.6 µM. 190,000 tested, 0.91% active;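 active means activation above the screen-wide mean of compound activation plus 3 SD, cut at about 130% in these data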;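 further: 0% = background luminescence of wells with medium and substrate only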
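system = STAT3-luciferase reporter U3A cells | reagent = IL-6 stimulus at 33 ng/mL final | timing = 1 h compound pre-exposure, 6 h IL-6 stimulation, 37 °C | measured by = luminescence | evaluation = % activation versus median of IL-6-stimulated wells | control set = IL-6-only wells as 100% reference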
STAT3 inh: inhibitors of IL-6 induced STAT3 signaling. U3A cells, IL-6 STAT3-luciferase reporter, luminescence; host cell line lacks STAT1. inhibition, % at 5.5 µM. 190,000 tested, 0.89% active;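 active means inhibition above the mean inhibition across all screened compounds plus 3 SD, cut at about 44% in these data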;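 further: 0% = DMSO only wells and 100% = 100 µM nifuroxazide control wells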
NF-kB neuron act: compounds increasing NF-kB expression in human neuronal cells. 190,000 tested, 1.6% active. fold change at 12.5 µM. NF-kB reporter expression; stronger effect = higher value. AID 1239; in the data active means fold change above about 3.3
STAT1 act: STAT1 signaling activation; NIH 3T3 STAT1-luciferase reporter, IFN-gamma, luminescence; 100% = IFN-gamma alone, no compound; activation (% of control), % at 5.5 µM; 200,000 tested, 2.6% active; AID 932;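 active means activation above the screen-wide mean activation plus 3 SD, cut at about 130% in these data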;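 further: raw ratio to IFN-gamma control signal so 100% means no change and 0% no light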
APP 5'UTR act: APP 5'UTR luciferase reporter activation; SH-SY5Y APP 5'UTR luciferase reporter, luminescence; zero percent = DMSO vehicle wells; AID 1276; activation, % at 2 µM; 190,000 tested, 1% active;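 active means activation above a set limit, based on mean plus 3 SD of controls, cut at about 140% in these data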
STAT1 blocker: inhibitors of IFN-gamma induced STAT1 signaling; NIH 3T3 STAT1-luciferase reporter, luminescence; 200,000 tested, 0.35% active; inhibition, % at 5.5 µM; AID 920;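 active means inhibition above a set limit, the mean inhibition across all tested compounds plus 3 SD, cut at about 34% in these data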;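 further: 0% = IFN-gamma with DMSO and 100% = IFN-gamma with 300 µM nifuroxazide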
Active calls of the source: *; . = no result given. An excerpt weighted towards active compounds, which were near 5.1% of everything screened.

SMILES	STAT3 act	STAT3 inh	NF-kB neuron act	STAT1 act	APP 5'UTR act	STAT1 blocker
O=[N+]([O-])c1ccc2oc(-c3ccccc3)nc2c1	92	17	4.2*	145*	112	-48
CN(C)C(=S)c1ccc2ccccc2n1	107	-5	0.71	95	-5	6
CN1/C(=C\C(=O)c2cccnc2)Sc2ccccc21	97	6	2.8	134*	127	-39
Cc1ccccc1NC(=O)N1CCCC(c2nc(-c3ccc(F)cc3)no2)C1 (stereo unspecified)	88	19	1.1	103	14	-4
CCOC(=O)CCCc1sc(N)nc1-c1[nH]c(=O)[nH]c1C	97	5	1.2	96	8	5
CC(C)(C)c1ccc(-c2conc2N)cc1	98	4	5*	118	70	-32
CCOC(=O)/C(=N\Nc1ccc(Cl)cc1)Sc1nnc(-c2ccc(OC)cc2)n1C	101	3	1.1	93	-6	8
Cc1cc2nnc(SCC(=O)OC(C)C)n2c2ccccc12	100	3	1.3	104	5	-4
Cc1ccc(S(=O)(=O)CC(=O)Nc2nc(-c3ccccc3)cs2)cc1	107	-1	1.3	110	-8	-11
COC(=O)N/N=C/c1ccc(-c2cccc(Cl)c2)o1	89	14	1.4	117	-3	-20
CCCc1nc2c(=O)n(C)c(=O)nc-2n(C)n1	20	94*	.	16	-30	93*
CC1=CC(C)=Nc2ccc(C)cc2N1	110	-3	0.75	139*	21	-42
Fc1ccc(N2Cc3ccsc3C=N2)cc1	93	11	1.4	109	39	-10
CCOC(=O)Cn1cnc(-c2ccc([N+](=O)[O-])cc2)c1	107	-9	1.6	136*	14	-41
O=C(NCc1cccs1)c1ccc(N2CCCC2=O)cc1	101	5	1.4	106	-4	-7
